Key:
[1] = tested on: B16; assay: The compound was tested for inhibition of B16-BL6 melanoma cells growing in culture.; format: functional, cell-based; details: Mus musculus
[2] = tested on: B16; assay: The compound was tested for inhibition of B16-BL6 melanoma cells growing in culture with 0.25 mM DFMO.; format: functional, cell-based; details: Mus musculus
[3] = tested on: B16; assay: The compound was tested on spermidine content of the cells at 0.5 mM) conc; format: functional, Mus musculus
Procedure, shortened: (§1)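 B16-BL6 cells were cultured in supplemented DMEM and pretreated with DFMO at 0–1.0 mM. Cells were PBS-washed and pelleted, then extracted in 0.3 M perchloric acid with 1,6-hexanediamine internal standard (10 nmol per million cells). Extracts were benzoylated before the column and run by reversed-phase HPLC on a C8 cartridge at ambient temperature, 1.5 mL/min. Quantitation used a 0.05–10 nmol/mL standard curve.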

[4] = tested on: B16; assay: The compound was tested on [3H]spermidine uptake into BL6 cells at 0.0(mM)conc; format: functional, Mus musculus
Procedure, shortened: (§2)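 B16-BL6 melanoma cells were grown in DMEM with 10% heat-inactivated FBS, pyruvate, nonessential amino acids, glutamine, vitamins and 5 μg/mL insulin at […] in 5% CO2. They were pretreated with DFMO at 0–1.0 mM, then [3H]spermidine uptake was read as cpm per million cells. Values are mean ± SEM, compared by Duncan's and LSD tests.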

[5] = tested on: B16; assay: The compound was tested in vitro for inhibition of cell growth on the B16-BL6 melanoma cells at 0.75(mM)conc.; format: functional, Mus musculus
[6] = tested on: B16; assay: The compound was tested on [3H]spermidine uptake into BL6 cells at 0.25(mM)conc; format: functional, Mus musculus; procedure, shortened: as §2
[7] = tested on: B16; assay: The compound was tested in vitro for inhibition of cell growth on the B16-BL6 melanoma cells at 0.0(mM)conc.; format: functional, Mus musculus
[8] = tested on: B16; assay: The compound was tested on [3H]-spermidine uptake into BL6 cells at 0.1(mM)conc; format: functional, Mus musculus; procedure, shortened: as §2
[9] = tested on: B16; assay: The compound was tested on [3H]spermidine uptake into BL6 cells at 1.0(mM)conc; format: functional, Mus musculus; procedure, shortened: as §2
[10] = tested on: B16; assay: The compound was tested in vitro for inhibition of cell growth on the B16-BL6 melanoma cells at 0.25(mM)conc.; format: functional, Mus musculus
[11] = tested on: B16; assay: The compound was tested on spermidine content of the cells at 0.0(mM)conc; format: functional, Mus musculus; procedure, shortened: as §1
[12] = tested on: B16; assay: The compound was tested on [3H]spermidine uptake into BL6 cells at 0.5(mM)conc; format: functional, Mus musculus; procedure, shortened: as §2
[13] = tested on: B16; assay: The compound was tested in vitro for inhibition of cell growth on the B16-BL6 melanoma cells at 0.5(mM)conc.; format: functional, Mus musculus
[14] = tested on: B16; assay: The compound was tested in vitro for inhibition of cell growth on the B16-BL6 melanoma cells at 0.1(mM)conc.; format: functional, Mus musculus
[15] = tested on: B16; assay: The compound was tested on spermidine content of the cells at 1.0(mM)conc; format: functional, Mus musculus; procedure, shortened: as §1
[16] = tested on: B16; assay: The compound was tested on spermidine content of the cells at 0.1(mM)conc; format: functional, Mus musculus; procedure, shortened: as §1
[17] = tested on: B16; assay: The compound was tested in vitro for inhibition of cell growth on the B16-BL6 melanoma cells at 1.0(mM)conc.; format: functional, Mus musculus
[18] = tested on: B16; assay: The compound was tested on [3H]-spermidine uptake into BL6 cells at 0.75(mM)conc; format: functional, Mus musculus; procedure, shortened: as §2
[19] = tested on: B16; assay: The compound was tested on spermidine content of the cells at 0.25(mM)conc; format: functional, Mus musculus; procedure, shortened: as §1
[20] = tested on: B16; assay: The compound was tested on spermidine content of the cells at 0.75(mM)conc; format: functional, Mus musculus; procedure, shortened: as §1

## CC(=O)NCCc1ccc(O)c(O)c1
[1]
  IC50: 1220 µM
[2]
  IC50: 2060 µM

## NCCCNC(CCCN)C(=O)NCCc1ccc(N(CCCl)CCCl)cc1 (stereo unspecified)
[1]
  IC50: 333 µM
[2]
  IC50: 512 µM

## NCCCNC(CCCN)C(=O)NCCc1ccc(O)c(O)c1 (stereo unspecified)
[1]
  IC50: 1230 µM
[2]
  IC50: 1310 µM

## O=C(O)CCCc1ccc(N(CCCl)CCCl)cc1 [CHLORAMBUCIL]
[1]
  IC50: 220 µM
[2]
  IC50: 280 µM

## NCCCC(N)(C(=O)O)C(F)F (stereo unspecified) [EFLORNITHINE]
[3]
  Spermidine concentration: 0.55 nM (10e6*cells)-1
[4]
  cpm/million cells: 146600
[5]
  Cell growth: 1330000 number of cells ml-1
[6]
  cpm/million cells: 219910
[7]
  Cell growth: 2430000 number of cells ml-1
[8]
  cpm/million cells: 221610
[9]
  cpm/million cells: 250160
[10]
  Cell growth: 1940000 number of cells ml-1
[11]
  Spermidine concentration: 2.07 nM (10e6*cells)-1
[12]
  cpm/million cells: 214540
[13]
  Cell growth: 1090000 number of cells ml-1
[14]
  Cell growth: 2180000 number of cells ml-1
[15]
  Spermidine concentration: 0.35 nM (10e6*cells)-1
[16]
  Spermidine concentration: 0.6 nM (10e6*cells)-1
[17]
  Cell growth: 1480000 number of cells ml-1
[18]
  cpm/million cells: 226404
[19]
  Spermidine concentration: 0.34 nM (10e6*cells)-1
[20]
  Spermidine concentration: 0.52 nM (10e6*cells)-1

Source: ChEMBL document CHEMBL1125356, “Synthesis and evaluation of novel spermidine derivatives as targeted cancer chemotherapeutic agents” (J Med Chem, 1992)
